Data taken from the array DNA melting data of Ke et al. (doi:10.1101/2024.01.08.574731).

Legend:
[1] = melting temperature; fluorescence melt of hairpins on a sequencing array, two-state fit, raised by 9.35 °C to match UV melts; conditions: sodium 0.088 M
Procedure, shortened: (§1)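 With Cy3 and quencher oligos annealed, library hairpins on a sequenced MiSeq flow cell were imaged for Cy3 fluorescence in 50 mM Na-HEPES pH 8.0, 25 mM NaCl, in 2.5 °C steps up to 60 °C. Melting temperature and folding enthalpy were derived from bootstrapped two-state fits of signals normalised to pre-quench Cy3 and to control constructs. Four replicates were combined by inverse variance, with fitted temperatures raised by 9.35 °C to match UV melts.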

[2] = folding enthalpy; higher = less favourable; fluorescence melt of hairpins on a sequencing array, two-state fit; conditions: sodium 0.088 M
Procedure, shortened: as §1

Which results are given for GTCGGCGAAAGCCTCGAC ((((((....)))..)))?
Tm [1]: 42.4 °C; folding enthalpy [2]: -14.7 kcal/mol

Which Tm [1] does the source give for GTCGGCGGAAACACCGAC (((((.(....).))))) here?
The Tm was 55.3 °C.

And the folding enthalpy [2]?
The folding enthalpy was -37.9 kcal/mol.

Which Tm [1] does the source give for GTCGGCGGAAACGCCAAC ((.((((....)))).)) here?
The Tm was 48.2 °C.

What about the folding enthalpy [2] of the same sequence?
Its folding enthalpy is -12.7 kcal/mol.

Which Tm [1] does the source give for GTCGGCGGAAACGCTGAC (((.(((....))).))) here?
Its Tm is 63.1 °C.

What about the folding enthalpy [2] of the same sequence?
The folding enthalpy was -39.3 kcal/mol.

Which Tm [1] does the source give for GTCGGCGGAAACGCTGGC (.(.(((....))).).) here?
The Tm was 50.5 °C.

And the folding enthalpy [2]?
Its folding enthalpy is -21.2 kcal/mol.

For GTCGGGCCGAAAGGCGAC (((..(((....)))))), which Tm [1] is on record?
The Tm was 51 °C.

What about the folding enthalpy [2] of the same sequence?
The folding enthalpy was -14.5 kcal/mol.

Which Tm [1] does the source give for GTCGGGCGAAAGCCGGAC (((.(((....))).))) here?
The Tm was 67.7 °C.

And the folding enthalpy [2]?
The folding enthalpy was -27.7 kcal/mol.

What does the source list for GTCGGGGGAAACCCCGGC (.(((((....))))).)?
Tm [1]: 62.5 °C; folding enthalpy [2]: -22 kcal/mol

With GTCGGGTCGAAAGACGAC (((..(((....)))))) as the sequence, how does the Tm [1] read?
The Tm was 47.4 °C.

What about the folding enthalpy [2] of the same sequence?
The folding enthalpy was -19.8 kcal/mol.

What does the source list for GTCGGTGCGAAAGCAGAC (((..(((....))))))?
Tm [1]: 45.2 °C; folding enthalpy [2]: -14.2 kcal/mol

With GTCGTAGAAATACGAC ((((((....)))))) as the sequence, how does the Tm [1] read?
The Tm was 56 °C.

And the folding enthalpy [2]?
Its folding enthalpy is -38 kcal/mol.

For GTCGTATCGAAAGATGAC (((..(((....)))))), which Tm [1] is on record?
The Tm was 34.1 °C.

What about the folding enthalpy [2] of the same sequence?
The folding enthalpy was -20 kcal/mol.

Which results are given for GTCGTCGAAAGACAAGAC ((((((....)))..)))?
Tm [1]: 44.7 °C; folding enthalpy [2]: -20 kcal/mol

What does the source list for GTCGTCGAAAGACACGAC ((((((....)))..)))?
Tm [1]: 48.1 °C; folding enthalpy [2]: -16.7 kcal/mol

For GTCGTCGAAAGACGGGAC ((((((....)))..))), which Tm [1] is on record?
The Tm was 41.4 °C.

And the folding enthalpy [2]?
The folding enthalpy was -10.3 kcal/mol.

What does the source list for GTCGTGCGAAAGCAGGAC (((.(((....))).)))?
Tm [1]: 64.5 °C; folding enthalpy [2]: -35.9 kcal/mol

With GTCGTTCCGAAAGGAGAC (((..(((....)))))) as the sequence, how does the Tm [1] read?
Its Tm is 35.1 °C.

What about the folding enthalpy [2] of the same sequence?
Its folding enthalpy is -22 kcal/mol.

Which results are given for GTCGTTCGAAAGAAGGAC (((.(((....))).)))?
Tm [1]: 52.2 °C; folding enthalpy [2]: -38.1 kcal/mol

What does the source list for GTCGTTGAAAAACGAC ((((((....))))))?
Tm [1]: 61.6 °C; folding enthalpy [2]: -35.2 kcal/mol

For GTCGTTGGAAACAACAAC ((.((((....)))).)), which Tm [1] is on record?
The Tm was 34.8 °C.

And the folding enthalpy [2]?
The folding enthalpy was -17.7 kcal/mol.

What does the source list for GTCGTTGGAAACAACGAC (((((((....)))))))?
Tm [1]: 67.6 °C; folding enthalpy [2]: -41.6 kcal/mol

With GTCGTTGGAAACAACGGC (.(((((....))))).) as the sequence, how does the Tm [1] read?
The Tm was 55.1 °C.

And the folding enthalpy [2]?
The folding enthalpy was -39.6 kcal/mol.

Which results are given for GTCGTTGGAAACAGTGAC (((..((....))..)))?
Tm [1]: 32.4 °C; folding enthalpy [2]: -13.5 kcal/mol

Which results are given for GTCTAAACGAAAGTTGAC (((..(((....))))))?
Tm [1]: 34.5 °C; folding enthalpy [2]: -17.7 kcal/mol

For GTCTAACGAAAGTTGAC (((.(((....)))))), which Tm [1] is on record?
Its Tm is 43.6 °C.

What about the folding enthalpy [2] of the same sequence?
The folding enthalpy was -24.9 kcal/mol.

Which Tm [1] does the source give for GTCTAACGAAAGTTGGAC (((.(((....))).))) here?
Its Tm is 52 °C.

And the folding enthalpy [2]?
Its folding enthalpy is -19.8 kcal/mol.

With GTCTAACGAAAGTTTGAC (((.(((....))).))) as the sequence, how does the Tm [1] read?
Its Tm is 47.6 °C.

And the folding enthalpy [2]?
The folding enthalpy was -36.7 kcal/mol.

What does the source list for GTCTAAGAAATTAGAC ((((((....))))))?
Tm [1]: 40.4 °C; folding enthalpy [2]: -25.8 kcal/mol

For GTCTAAGGAAACTTGGAC (((.(((....))).))), which Tm [1] is on record?
The Tm was 40.2 °C.

And the folding enthalpy [2]?
The folding enthalpy was -21.9 kcal/mol.

For GTCTAATCGAAAGATGAC (((..(((....)))))), which Tm [1] is on record?
The Tm was 31.6 °C.

And the folding enthalpy [2]?
The folding enthalpy was -14.8 kcal/mol.

What does the source list for GTCTACCCGAAAGGGGAC (((..(((....))))))?
Tm [1]: 36.2 °C; folding enthalpy [2]: -13.8 kcal/mol

What does the source list for GTCTACCGAAAGGTGGAC (((.(((....))).)))?
Tm [1]: 60.6 °C; folding enthalpy [2]: -41.5 kcal/mol

Which results are given for GTCTACGAAAGTAAGAC ((((((....))).)))?
Tm [1]: 46.5 °C; folding enthalpy [2]: -24.2 kcal/mol

With GTCTACGAAAGTAATGAC ((((((....)))..))) as the sequence, how does the Tm [1] read?
Its Tm is 30.7 °C.

What about the folding enthalpy [2] of the same sequence?
Its folding enthalpy is -17.6 kcal/mol.

For GTCTACGAAAGTAGGGAC ((((((....)))..))), which Tm [1] is on record?
Its Tm is 32.3 °C.

What about the folding enthalpy [2] of the same sequence?
Its folding enthalpy is -16.2 kcal/mol.

Which results are given for GTCTACGAAAGTATAGAC ((((((....)))..)))?
Tm [1]: 36.2 °C; folding enthalpy [2]: -24.4 kcal/mol

For GTCTACGGAAACGTAGGC (.(((((....))))).), which Tm [1] is on record?
Its Tm is 51.2 °C.

What about the folding enthalpy [2] of the same sequence?
The folding enthalpy was -29.2 kcal/mol.

Which results are given for GTCTAGGAAACTAGAC ((((((....))))))?
Tm [1]: 50.8 °C; folding enthalpy [2]: -39.2 kcal/mol

Which results are given for GTCTAGGGAAACCTAGAC (((((((....)))))))?
Tm [1]: 56.2 °C; folding enthalpy [2]: -40.4 kcal/mol

For GTCTAGGGAAACCTGGAC (((.(((....))).))), which Tm [1] is on record?
Its Tm is 47.4 °C.

What about the folding enthalpy [2] of the same sequence?
Its folding enthalpy is -30.2 kcal/mol.

What does the source list for GTCTATACGAAAGTAGAC (((..(((....))))))?
Tm [1]: 36.7 °C; folding enthalpy [2]: -21.8 kcal/mol

What does the source list for GTCTATGGAAACATAGAC (((((((....)))))))?
Tm [1]: 54.9 °C; folding enthalpy [2]: -42.7 kcal/mol

What does the source list for GTCTATGGAAACGTAGAC (((((.(....).)))))?
Tm [1]: 43.7 °C; folding enthalpy [2]: -31.8 kcal/mol

With GTCTCCACGAAAGTGGAC (((..(((....)))))) as the sequence, how does the Tm [1] read?
Its Tm is 32.2 °C.

What about the folding enthalpy [2] of the same sequence?
The folding enthalpy was -7.36 kcal/mol.

With GTCTCCCGAAAGGGGAC (((.(((....)))))) as the sequence, how does the Tm [1] read?
The Tm was 54.8 °C.

And the folding enthalpy [2]?
The folding enthalpy was -31.4 kcal/mol.
